Active and inactive are the calls of the source. The rule behind the calls is not given here.
Key:
[1] = molecular target: T1, Corticotropin-releasing factor receptor 1 (Homo sapiens, UniProt P34998); experiment: Displacement of [125I]CRF from human corticotropin-releasing factor receptor 1 expressed in CHO-K1 cells after 2 hrs by gamma counting; format: cell-based
T1 sequence (P34998 whole entry): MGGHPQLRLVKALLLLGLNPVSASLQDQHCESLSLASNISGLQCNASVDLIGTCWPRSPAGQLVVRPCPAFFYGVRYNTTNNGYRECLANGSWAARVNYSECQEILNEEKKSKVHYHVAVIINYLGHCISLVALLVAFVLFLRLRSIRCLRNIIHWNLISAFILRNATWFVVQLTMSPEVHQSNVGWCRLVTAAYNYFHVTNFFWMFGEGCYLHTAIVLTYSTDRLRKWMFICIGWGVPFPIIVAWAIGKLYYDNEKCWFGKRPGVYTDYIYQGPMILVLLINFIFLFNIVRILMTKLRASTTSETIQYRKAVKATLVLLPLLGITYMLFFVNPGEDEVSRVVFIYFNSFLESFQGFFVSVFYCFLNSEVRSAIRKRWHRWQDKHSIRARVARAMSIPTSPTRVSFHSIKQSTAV
Method in brief: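 Crude membranes prepared from CRF1-expressing CHO-K1 cells in 50 mmol/l Tris-HCl with 10 mmol/l MgCl2, 2 mmol/l EDTA and aprotinin. Membranes incubated with 0.5 nmol/l (stock) ¹²⁵I human/rat CRF and compound (1–10,000 nmol/l) for 2 h at room temperature. Reaction ended by centrifugation, pellet washed with PBS/0.01% Triton X-100. IC50 of specific binding taken from concentration–response curves.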

[2] = molecular target: T1, Corticotropin-releasing factor receptor 1; experiment: Antagonist activity at human corticotropin-releasing factor receptor 1 expressed in CHO-K1 cells assessed as inhibition of CRF-induced cAMP production after 15 mins by enzyme immunoassay; format: functional, cell-based
Method in brief: (§1)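 CHO-K1 cells expressing CRF1 seeded at 1 × 10⁴ cells/well and incubated overnight. Cells washed with F-12, then preincubated 10 min at 37 °C in F-12 with 1 mmol/l IBMX. Compound (1–10,000 nmol/l) added with medium containing 10 nmol/l CRF (stock), then 15 min at 37 °C. Cells chilled and cAMP measured by enzyme immunoassay, blank-corrected; IC50 taken from concentration–response curves.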

[3] = Ratio of drug level in brain to plasma in rat at 3 mg/kg, po after 1 hr; format: ADME, organism-based; parameters: dose 3 mg/kg, route oral; details: read-out: BPR
[4] = AUC (infinity) in rat at 0.3 mg/kg, iv; format: ADME, organism-based; parameters: time infinity, dose 0.3 mg/kg, route intravenous; details: plasma
Method in brief: (§2)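 Fasted male rats (n = 4) dosed intravenously at 0.3 mg/kg. Samples ice-chilled and centrifuged to plasma, then stored at −70 °C. AUC, T1/2, Vss and CL taken from the plasma concentration time course.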

[5] = test system: Rattus norvegicus; experiment: Anxiolytic activity in swim stress-loaded Sprague-Dawley rat assessed as increase in time spent in open arms at 3 mg/kg, po after 1 hr by plus-maze test; format: functional, organism-based; parameters: dose 3 mg/kg
Method in brief: (§3)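 Male Sprague–Dawley rats (230–280 g) given 0.5% MC vehicle or compound orally 1 h before testing. Rats forced to swim 90 s in 22 °C water, then placed at the maze centre facing a closed arm. Behaviour video-tracked for 5 min; time in open arms and open-arm entries scored. 16 rats per group, mean ± S.E.; Dunnett test against vehicle.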

[6] = Oral bioavailability in rat at 3 mg/kg; format: ADME, organism-based; details: in vivo
[7] = molecular target: T2, Corticotropin-releasing factor receptor 1 (Rattus norvegicus, UniProt P35353); experiment: Displacement of [125I]CRF from corticotropin-releasing factor receptor 1 in rat brain membranes after 2 hrs by gamma counting; format: cell membranes
T2 sequence (P35353 whole entry): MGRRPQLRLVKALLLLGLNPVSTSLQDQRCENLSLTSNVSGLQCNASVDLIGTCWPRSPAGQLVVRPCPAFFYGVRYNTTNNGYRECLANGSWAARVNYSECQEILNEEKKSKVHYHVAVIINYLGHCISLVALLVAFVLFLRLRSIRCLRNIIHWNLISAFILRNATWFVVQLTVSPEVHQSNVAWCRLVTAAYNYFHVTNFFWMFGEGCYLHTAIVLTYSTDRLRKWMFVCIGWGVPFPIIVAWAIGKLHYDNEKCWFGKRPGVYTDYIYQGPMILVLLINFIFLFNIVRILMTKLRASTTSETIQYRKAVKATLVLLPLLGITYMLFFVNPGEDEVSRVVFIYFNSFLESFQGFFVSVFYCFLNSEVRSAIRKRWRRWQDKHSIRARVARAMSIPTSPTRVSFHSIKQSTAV

[8] = Half life in rat at 3 mg/kg, po; format: ADME, organism-based; parameters: dose 3 mg/kg, route oral; details: in vivo
Method in brief: (§4)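 Fasted male rats (n = 4) given 3 mg/kg orally in saline with 0.5% MC (w/v). Jugular vein blood (heparinized syringe) taken at 1, 2, 4, 6, 8, 24, 48, 72 h. Plasma obtained by centrifugation and stored at −70 °C. AUC, Cmax, Tmax and T1/2 derived from the plasma concentration time course.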

[9] = molecular target: T2, Corticotropin-releasing factor receptor 1; experiment: Antagonist activity at rat corticotropin-releasing factor receptor 1 expressed in CHO-K1 cells assessed as inhibition of CRF-induced cAMP production after 15 mins by enzyme immunoassay; format: functional, cell-based; method in brief: as §1
[10] = Tmax in rat at 3 mg/kg, po; format: ADME, organism-based; parameters: dose 3 mg/kg, route oral; details: in vivo; method in brief: as §4
[11] = test system: Rattus norvegicus; experiment: Anxiolytic activity in swim stress-loaded Sprague-Dawley rat assessed as increase in time spent in open arms at 10 mg/kg, po after 1 hr by plus-maze test; format: functional, organism-based; parameters: dose 10 mg/kg; method in brief: as §3
[12] = Half life in rat at 0.3 mg/kg, iv; format: ADME, organism-based; parameters: dose 0.3 mg/kg, route intravenous; details: in vivo; method in brief: as §2
[13] = AUC (infinity) in rat at 3 mg/kg, po; format: ADME, organism-based; parameters: time infinity, dose 3 mg/kg, route oral; details: plasma; method in brief: as §4
[14] = Cmax in rat at 3 mg/kg, po; format: ADME, organism-based; parameters: dose 3 mg/kg, route oral; details: in vivo; method in brief: as §4
[15] = Volume of distribution at steady state in rat at 0.3 mg/kg, iv; format: ADME, organism-based; parameters: dose 0.3 mg/kg, route intravenous; details: in vivo, read-out: Vdss; method in brief: as §2
[16] = Total clearance in rat at 0.3 mg/kg, iv; format: ADME, organism-based; parameters: dose 0.3 mg/kg, route intravenous; details: in vivo; method in brief: as §2

SMILES	IC50 [1]	EC50 [2]	other results
CCC(CC)Nc1cc(C)nc2c(-c3ccc(OC)cc3C)c(C)nn12	–	–	IC50 [2]: 10 nM
CCOc1ccc(-c2c(C)nn3c(NC(CC)CC)c4c(nc23)CCC4)c(Cl)c1	71 nM	–	–
CCC(CC)Nc1c2c(nc3c(-c4cc(C)ccc4C)c(C)nn13)CCC2	820 nM	–	–
CCC(CC)Nc1c2c(nc3c(-c4ccc(OC)cc4C)c(C)nn13)CCS2	80 nM	–	–
CCC(CC)Nc1c2c(nc3c(-c4ccc(OC)cc4C)c(C(F)(F)F)nn13)CCC2	59 nM	–	–
CCC(CC)Nc1c2c(nc3c(-c4ccc(OC)cc4Cl)c(C)nn13)OCC2	84 nM	8 nM	–
CCC(CC)Nc1c2c(nc3c(-c4ccc(OC)cc4C)cnn13)CCC2	240 nM	–	–
CCC(CC)Nc1c2c(nc3c(-c4ccc(OC)cc4C)c(C4CCC4)nn13)CCC2	490 nM	–	–
CCC(CC)Nc1c2c(nc3c(-c4ccc(OC)cc4C)c(CSC)nn13)CCC2	620 nM	–	–
CCC(CC)Nc1c2c(nc3c(-c4ccc(F)cc4C)c(C)nn13)CCC2	93 nM	–	–
CCC(CC)Nc1c2c(nc3c(-c4ccc(OC)c(OC)c4)c(C)nn13)CCC2	600 nM	–	–
CCC(CC)Nc1c2c(nc3c(-c4ccc(C)cc4C)c(C)nn13)CCC2	72 nM	920 nM	–
CCC(CC)Nc1c2c(nc3c(-c4ccc(OC)cc4C)c(C)nn13)CCN2	170 nM	–	–
CCc1nn2c(NC(CC)CC)c3c(nc2c1-c1ccc(OC)cc1C)CCC3	97 nM	–	–

Further compounds by falling IC50 [1], results first:

IC50 [1]	EC50 [2]	SMILES	other results
49 nM	100 nM	CCC(CC)Nc1c(C)c(C)nc2c(-c3ccc(OC)cc3Cl)c(C)nn12	–
49 nM	–	CCC(CC)Nc1c2c(nc3c(-c4ccc(OC)cc4SC)c(C)nn13)CCC2	–
38 nM	–	CCC(CC)Nc1c2c(nc3c(-c4ccc(N(C)C)cc4C)c(C)nn13)CCC2	–
37 nM	200 nM	CCC(CC)Nc1c2c(nc3c(-c4ccc(Cl)cc4Cl)c(C)nn13)CCC2	–
37 nM	170 nM	CCC(CC)Nc1c2c(nc3c(-c4ccc(OC)cc4C)c(C)nn13)CCC2	–
37 nM	150 nM	CCC(CC)Nc1c2c(nc3c(-c4ccc(OC)cc4C)c(C)nn13)CSC2	–
35 nM	75 nM	CCC(CC)Nc1c2c(nc3c(-c4ccc(OC)cc4C)c(C)nn13)COC2	–
31 nM	640 nM	CCC(CC)Nc1c2c(nc3c(-c4ccc(OC)cc4C)c(C)nn13)CCO2	–
22 nM	66 nM	CCC(CC)Nc1c2c(nc3c(-c4ccc(OC)cc4Cl)c(C)nn13)COC2	–
22 nM	47 nM	CCC(CC)Nc1c2c(nc3c(-c4cc(C)c(OC)cc4C)c(C)nn13)CCC2	–
15 nM	–	CCC(CC)Nc1c2c(nc3c(-c4ccc(OC(F)(F)F)cc4Cl)c(C)nn13)CCC2	–
9 nM	80 nM	CCC(CC)Nc1c2c(nc3c(-c4c(C)cc(OC)cc4C)c(C)nn13)CCC2	–
7 nM	4 nM	CCC(CC)Nc1c2c(nc3c(-c4ccc(OC)cc4Cl)c(C)nn13)CCO2	–
6 nM	31 nM	CCC(CC)Nc1cc(C)nc2c(-c3ccc(OC)cc3Cl)c(C)nn12	–
4 nM	40 nM	CCC(CC)Nc1c2c(nc3c(-c4ccc(OC)cc4Cl)c(C)nn13)CCC2 [ONO-2333MS]	Kp at 1 h [3]: 0.4; AUC(0-inf) [4]: 278 ng·h/mL; Activity [5]: Active; bioavailability [6]: 22%; IC50 [7]: 7 nM; half-life [8]: 7.8 h; EC50 [9]: 40 nM; Tmax [10]: 1 h; Activity [11]: Active; half-life [12]: 4.7 h; AUC(0-inf) [13]: 608 ng·h/mL; Cmax [14]: 87.1 ng/mL; Vd [15]: 1.78 L/kg; clearance [16]: 18 mL/min/kg
3 nM	200 nM	CCC(CC)Nc1c2c(nc3c(-c4ccc(OC(F)F)cc4Cl)c(C)nn13)CCC2	–

From ChEMBL document CHEMBL1817601, “6,7-Dihydro-5H-cyclopenta[d]pyrazolo[1,5-a]pyrimidines and their derivatives as novel corticotropin-releasing factor 1 receptor antagonists” (Bioorg Med Chem, 2011)
